# M4 ag: human M4 muscarinic receptor agonists, primary screen, CHO-K1 cells, Fluo-8 calcium fluorescence. Muscarinic acetylcholine receptor M4 (Homo sapiens), P08173. CHO-K1 hM4/Gqi5; vehicle 0%, full acetylcholine response 100%. activation, % at 3 µM. 360,000 tested, 0.14% active;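 active means activation above the run mean over all test wells plus 3 SD, cut at about 32% in these data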;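 further: peak over basal fluorescence ratio per well then scaled between controls; 0% = DMSO wells and 100% = acetylcholine at EC100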
# Target sequence (P08173 whole entry, looked up): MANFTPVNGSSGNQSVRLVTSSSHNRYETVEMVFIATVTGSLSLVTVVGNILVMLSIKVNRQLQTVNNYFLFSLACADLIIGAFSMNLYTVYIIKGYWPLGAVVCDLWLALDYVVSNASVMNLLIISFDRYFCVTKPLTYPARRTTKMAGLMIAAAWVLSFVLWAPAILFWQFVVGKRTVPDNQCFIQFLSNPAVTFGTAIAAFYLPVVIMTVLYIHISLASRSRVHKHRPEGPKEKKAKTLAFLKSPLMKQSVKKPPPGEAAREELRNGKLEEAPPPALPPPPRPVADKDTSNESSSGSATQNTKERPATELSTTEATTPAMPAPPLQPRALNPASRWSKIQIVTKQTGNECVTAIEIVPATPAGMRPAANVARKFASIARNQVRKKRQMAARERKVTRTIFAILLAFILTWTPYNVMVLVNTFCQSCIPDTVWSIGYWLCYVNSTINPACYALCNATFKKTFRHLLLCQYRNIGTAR
# TAAR1 antagonist: human TAAR1 antagonists, primary screen, Fluo-8 calcium fluorescence, CHO RD-HGA16 cells. inhibition, % at 3 µM. antagonist. Trace amine-associated receptor 1 (Homo sapiens), Q96RJ0. 360,000 tested, 1.5% active. AID 624466, 2012;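 active means inhibition above a per-plate cutoff, the mean inhibition of test compounds on that plate plus 3 SD, cut at about 49% in these data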;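 further: 0% = DMSO plus EC80 beta-PEA response and 100% = DMSO alone without agonist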
#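 Test system: CHO RD-HGA16 cells bearing hTAAR1 | Reagent: β-PEA, EC80 | Compound dosing: 3 µM, single point | Schedule: Dye loading 75 min at 37 °C, then 30 min room temperature | Signal: Calcium fluorescence with Fluo-8 | Evaluation: Percent inhibition of PEA-evoked calcium signal, max/basal emission ratio | Control set: DMSO-only wells and EC80 β-PEA-stimulated wells | Repeats: Singlicate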
# CHRM4 PAM: human M4 muscarinic receptor positive allosteric modulators, primary screen, CHO-K1 cells, Fluo-8 calcium fluorescence; Muscarinic acetylcholine receptor M4 (Homo sapiens), P08173; CHO-K1 hM4/Gqi5, ACh EC20; 0% = ACh EC20, 100% = maximal ACh; activation, % at 3 µM; 360,000 tested, 0.4% active;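 active means activation above its plate's cutoff, the mean activation of sample wells plus 3 SD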
# TAAR1 agonist: human TAAR1 agonists, primary screen, Fluo-8 calcium fluorescence, CHO RD-HGA16 cells. Trace amine-associated receptor 1 (Homo sapiens), Q96RJ0. vehicle wells 0%, saturating PEA agonist 100%. activation, % at 3 µM. 360,000 tested, 0.99% active. AID 624467, 2012;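 active means activation above the mean activation of all test compounds in the run plus 3 SD, cut at about 38% in these data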
#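 Benchmarks: low control DMSO, high control PEA (EC100); System: CHO RD-HGA16 cells carrying human TAAR1 plus Gα16; Detection: Fluo-8 fluorescence, 5 s baseline then 140 s kinetic read; Schedule: 17-24 h plating, Fluo-8 75 min 37 °C, 30 min RT; Read-out basis: % activation from peak over basal fluorescence ratio, DMSO-to-PEA scaled.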
# M4 antag: human M4 muscarinic receptor antagonists, primary screen, CHO cells, Fluo-8 calcium fluorescence; Muscarinic acetylcholine receptor M4 (Homo sapiens), P08173; CHO-hM4 cells, ACh EC80; inhibition, % at 3 µM; 360,000 tested, 0.73% active;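 active means inhibition above its plate's cutoff, the mean inhibition of sample wells plus 3 SD, cut at about 27% in these data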;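 further: 0% = acetylcholine EC80 with DMSO and 100% = DMSO without agonist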
# * hit, by the source's call; . = no result shown. In the library only some 3% were active in any assay of this set; here they are far more common.
SMILES,M4 ag,TAAR1 antagonist,CHRM4 PAM,TAAR1 agonist,M4 antag
Cc1c(C(=O)OC(C)CCN(C)C)oc2ccccc12 (configuration not stated),0.8,-2.8,-20.8,8.9,30.5*
O=C(NC1CCCN(c2ccc(C(F)(F)F)cn2)C1)c1ccnc(Cl)c1 (configuration not stated),4.2,5.7,19.8*,-0.2,5.0
Cc1oc2c(O)c(O)ccc2c(=O)c1-c1cnn(-c2ccccc2)c1,3.8,-8.3,6.7,9.9,14.7
C=CC[C@@H](CC(=O)N(CCO)Cc1ccccc1)C(=O)NC[C@@H](OC(=O)[C@@H](CC=C)Cc1ccc(F)cc1)c1ccccc1,14.2,68.5*,-9.4,13.1,22.3
O=c1nc(SCc2ccccc2Cl)nc(-c2ccc(Cl)cc2)[nH]1,0.2,-7.9,-3.0,-0.9,-4.3
CC1(C)CC(Cc2cccc(C(F)(F)F)c2)N(C(=O)OC(C)(C)C)C1 (configuration not stated),-0.2,-6.6,-2.8,1.0,7.2
Cc1ccccc1NC(=O)Cc1nc(COC(=O)COc2ccccc2C(C)C)cs1,4.9,54.6*,-0.3,1.7,2.9
COc1cc(NC(=O)c2cccc3c(-c4cnn(C)c4)coc23)cc(OC)c1OC,18.0,54.0*,-8.5,14.9,-5.9
Cc1cc(C)c2c(N)c(C(=O)NCc3ccco3)sc2n1,7.9,-2.8,50.0*,15.1,-1.3
CN(C(=O)c1cccc(NC(=O)Cc2cccc(NC(=O)C3CCCN(C(=O)C4CCCCC4)C3)c2)c1)C1CC1 (configuration not stated),-0.2,-38.6,-2.1,1.9,0.2
CCCCCCCCCn1ccc(=N)cc1,0.0,-20.6,-13.4,23.4,30.3*
C=CC[C@@H](CC(=O)NCCO)C(=O)N[C@H](COC(=O)[C@H](CC=C)CC(=O)OC(C)(C)C)Cc1c[nH]c2ccccc12,4.6,2.0,4.2,3.7,-19.7
O=C(O)CCCC(=O)OCCCc1cc2ccccc2c(=O)o1,.,-8.8,.,4.6,.
COc1ccc(-c2csc3nc(C)nc(N4CCCCC4)c23)cc1OC,0.4,4.8,3.8,0.6,-25.3
CCOc1nc(OCC)c2[nH]c(C(=O)O)c(Br)c2n1,1.9,-18.7,9.0,1.1,-10.8
CSC(=S)N/N=C/c1ccc(N(C)C)cc1,-0.3,9.7,0.4,1.6,-2.1
Cc1cccc(NC(=O)c2cc(-c3ccc(C)s3)nc3ccccc23)n1,8.5,51.0*,-12.4,9.9,15.8
Cc1nc(N)c(Cc2ccc(Cl)cc2Cl)c(N)n1,36.0*,3.0,-17.8,9.2,20.3
COc1cccc(C(=O)Nc2ccc(-n3nncc3C(C)(C)C)cc2)c1,15.0,-5.2,-11.8,2.9,-3.8
Cc1cc(C)c(S(=O)(=O)N2CCN(C(=O)c3cc(=O)[nH]c4ccccc34)CC2)c(C)c1,21.5,51.6*,-10.8,43.5*,7.5
O=c1c2ccccc2nc(/C=C/c2cccc([N+](=O)[O-])c2)n1CCO,3.0,8.5,2.7,13.8,-5.4
Cc1ccc(-n2c(Cl)c(Cl)nc(Cl)c2=O)cc1,-2.7,.,-6.1,.,36.8*
O=C1C2CC=C(Cl)CC2C(=O)N1CCCCCCN1C(=O)C2CC=C(Cl)CC2C1=O (configuration not stated),13.1,21.6,-12.4,40.6*,13.0
Cc1ccc(CNC(=O)c2oc3ccc(S(=O)(=O)N4CCC5(CC4)OCCO5)cc3c2C)cc1,12.9,57.4*,-13.7,13.2,11.5
CC1=C(C(=O)N2CCCCCC2)CC(CC(=O)NCCc2ccccn2)C(=O)N1Cc1ccc(C(C)(C)C)cc1 (configuration not stated),4.2,-11.2,-2.9,7.2,2.5
SMILES,M4 ag,TAAR1 antagonist,CHRM4 PAM,TAAR1 agonist,M4 antag
CC1Cc2nc(SCC(=O)NCc3ccccc3)n(Cc3ccccc3)c(=O)c2S1 (configuration not stated),4.2,-9.3,-16.1,-0.1,37.9*
COc1cc2c(cc1OC)CN(C(=O)c1cccc(S(=O)(=O)N(C)C)c1)CC2,1.1,-21.2,17.4,5.2,29.2*
c1ccc2c(c1)CCCc1cc(NCCN3CCOCC3)nnc1-2,1.5,-14.6,-7.4,2.6,33.6*
NC(=O)c1ncn([C@@H]2O[C@H](C(=O)N[C@H](Cc3c[nH]c4ccccc34)C(=O)N3CCN(C(=O)N4CCOCC4)CC3)[C@@H](O)[C@H]2O)n1,.,-24.7,.,2.1,.
CN(Cc1ccccc1)C(=O)c1[nH]cnc1C(=O)Nc1ccc(Br)cc1F,0.1,0.6,5.2,0.4,-4.0
CC(=O)Nc1c(O)nc(SCC(=O)N2CCCCC2)[nH]c1=O,1.1,-8.6,22.9*,1.3,-6.5
CC(/C=N/NC(=O)c1nnn(-c2nonc2N)c1C(C)C)=C\c1ccco1,2.3,-3.5,17.1*,17.8,8.0
O=C(C[n+]1cc(-c2ccc(F)cc2)n2c1CCC2)N1c2ccccc2Sc2ccccc21,1.0,2.5,-16.9,0.5,80.7*
CCCc1c(-c2ccccc2F)ncn1CCc1ccccc1OC,10.7,38.5,-12.2,17.3,-3.3
O=C1NC[C@@H](CCCCN2C[C@H](Cc3ccc(O)cc3)N(CC3CCCCC3)C(=O)C2=O)N(Cc2ccccc2)C1=O,36.8*,4.2,5.2,20.5,-11.1
O=C(N/C(=C/C=C/c1ccccc1)C(=O)N1CCOCC1)c1ccccc1Cl,5.2,8.7,7.3,4.2,-5.7
COC(=O)C1=C(C)N(Cc2ccccc2C(F)(F)F)C(=NCC2CC2)NC1c1ccc(F)cc1 (configuration not stated),.,-1.4,.,17.6,.
C[N+](C)(C)CCNC(=O)c1ccccc1,1.4,-14.8,22.6*,0.7,-7.4
CC1CCC2(CC1)NC(=O)N(CC(=O)Nc1ccc(F)cc1)C2=O (configuration not stated),0.6,-9.4,3.1,0.7,-6.8
CCC1CCCCN1CCCNC(=O)c1ccc2c(c1)N(Cc1c(F)cccc1Cl)C(=O)CS2 (configuration not stated),2.5,-19.5,-27.9,5.4,99.5*
Cn1c2nc(=O)n(-c3ccccc3)c(=O)c-2nc2c1CCCC2,3.6,.,-1.6,.,-0.7
CCCCc1c(-c2ccccc2OC)ncn1C(C)c1ccc(Cl)cc1 (configuration not stated),.,-4.5,.,2.9,.
COC(=O)[C@]12C[C@H](CC(=O)N3CCOCC3)C(=O)N(CCC3=CCCCC3)C1=C[C@H](C(C)(C)C)O[C@@H]2C,.,-36.3,.,-0.3,.
FC(F)(F)c1nc2ccccc2[nH]1,-0.1,7.4,15.0*,0.1,9.9
CCC(C)Sc1ccc(-c2nc3ccccn3c2NCc2ccccc2)cc1OC (configuration not stated),14.4,.,-5.8,.,28.5*
